≈ marks a conversion by molar mass, not a printed value.
tested on: CV-1; assay: Chemotherapeutic index in CV-1 cells (chemotherapeutic index=50% cytotoxic dose/50% effective dose).; assay type: functional, Cercopithecidae; conditions: not given
In short: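 Index = 50% cytotoxic dose / 50% plaque-inhibition dose. For cytotoxicity, 200 cells/mL in suspension were mixed with 10% FBS MEM carrying serial compound dilutions and incubated 7 days at 37 °C under 5% CO2. Colonies were stained with 1% crystal violet and counted, and the 50% cytotoxic dose was read from the dose-response curve.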

Structure (SMILES)	Chemotherapeutic index
CN(C)S(=O)(=O)Nc1cccc(/C(=N/O)c2ccc(CO)cc2)c1	55
CSc1ccc(/C(=N\O)c2cccc(NS(=O)(=O)N(C)C)c2)cc1	9
COc1cccc(/C(=N\O)c2cccc(NS(=O)(=O)N(C)C)c2)c1	74
CN(C)S(=O)(=O)Nc1cccc(/C(=N/O)c2ccc(Cl)cc2)c1	26
COc1ccc(/C(=N\O)c2cccc(NS(=O)(=O)C(C)C)c2)cc1	32
COc1ccc(/C(=N\O)c2cccc(NS(=O)(=O)N(C)C)c2)c(OC)c1	28
COc1ccc(/C(=N/O)c2cccc(NS(=O)(=O)N(C)C)c2)c(OC)c1	1.8
Cc1ccc(/C(=N\O)c2cccc(NS(=O)(=O)N(C)C)c2)cc1	86
COCc1ccc(/C(=N\O)c2cccc(NS(=O)(=O)N(C)C)c2)cc1	28
COCc1ccc(/C(=N\O)c2cccc(NS(=O)(=O)C(C)C)c2)cc1	68
CN(C)S(=O)(=O)Nc1cccc(/C(=N/O)c2ccccc2)c1	24
CCc1ccc(NC(=O)c2ccc(NS(=O)(=O)N(C)C)cc2)cc1	10
CN(C)S(=O)(=O)Nc1ccc(C(=O)Nc2ccc(Cl)cc2)cc1	220
CC(C)Cc1ccc(NC(=O)c2ccc(NS(=O)(=O)N(C)C)cc2)cc1	7
CN(C)S(=O)(=O)Nc1cccc(/C(=N/O)c2cccc(CO)c2)c1	20
COc1ccc(/C(=N/O)c2cccc(NS(=O)(=O)N(C)C)c2)cc1	3.4
CC(C)S(=O)(=O)n1c(N)nc2ccc(/C(=N\O)c3ccccc3)cc21 [ZINVIROXIME]	61

tested on: Enterovirus; assay: Antiviral activity against rhinovirus 10 using plaque-inhibition assay; assay type: functional; conditions: read-out: ED50 (the source's name)
In short: (§1)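 Plaque reduction: confluent monolayers were infected with 100-200 PFU. Hela (Ohio) cells were used for rhinoviruses 10 and 1A and coxsackieviruses B4 and A9, CV-1 for poliovirus type 1 Mahoney, and LLC-MK2 for enterovirus 70. Cells were overlaid with 2.0% agar in MEM plus 4% FBS containing serial compound concentrations. Incubation was 37 °C for polio/coxsackie and 33 °C for rhino/enterovirus, with a neutral red (0.004%) second overlay. ED50 was taken from the dose-response curve.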

Structure (SMILES)	EC50 [µg/mL]
CN(C)S(=O)(=O)Nc1cccc(/C(=N/O)c2ccc(CO)cc2)c1	0.37 (≈ 1.06 µM)
CSc1ccc(/C(=N\O)c2cccc(NS(=O)(=O)N(C)C)c2)cc1	0.26 (≈ 0.711 µM)
CC(C)S(=O)(=O)Nc1cccc(/C(=N/O)c2ccc(CO)cc2)c1	0.39 (≈ 1.12 µM)
COc1cccc(/C(=N\O)c2cccc(NS(=O)(=O)N(C)C)c2)c1	0.41 (≈ 1.17 µM)
CN(C)S(=O)(=O)Nc1cccc(/C(=N/O)c2ccc(Cl)cc2)c1	0.53 (≈ 1.5 µM)
COc1ccc(/C(=N\O)c2cccc(NS(=O)(=O)C(C)C)c2)cc1	0.62 (≈ 1.78 µM)
COc1ccc(/C(=N\O)c2cccc(NS(=O)(=O)N(C)C)c2)c(OC)c1	0.89 (≈ 2.35 µM)
COc1ccc(/C(=N/O)c2cccc(NS(=O)(=O)N(C)C)c2)c(OC)c1	4 (≈ 10.5 µM)
Cc1ccc(/C(=N\O)c2cccc(NS(=O)(=O)N(C)C)c2)cc1	0.41 (≈ 1.23 µM)
COCc1ccc(/C(=N\O)c2cccc(NS(=O)(=O)N(C)C)c2)cc1	0.36 (≈ 0.991 µM)
COCc1ccc(/C(=N\O)c2cccc(NS(=O)(=O)C(C)C)c2)cc1	0.98 (≈ 2.7 µM)
CN(C)S(=O)(=O)Nc1cccc(/C(=N/O)c2ccccc2)c1	0.54 (≈ 1.69 µM)
CN(C)S(=O)(=O)Nc1cccc(/C(=N/O)c2cccc(CO)c2)c1	1.6 (≈ 4.58 µM)
COc1ccc(/C(=N/O)c2cccc(NS(=O)(=O)N(C)C)c2)cc1	5.4 (≈ 15.5 µM)
CC(C)S(=O)(=O)n1c(N)nc2ccc(/C(=N/O)c3ccccc3)cc21 [ENVIROXIME]	0.024 (≈ 0.067 µM)
CC(C)S(=O)(=O)n1c(N)nc2ccc(/C(=N\O)c3ccccc3)cc21 [ZINVIROXIME]	0.24 (≈ 0.67 µM)

tested on: Poliovirus 1; assay: microbe, parasite or virus in culture; assay type: functional; conditions: Enterovirus C; read-out: ED50 (the source's name)

Structure (SMILES)	EC50 [µg/mL]
CCCCc1ccc(NC(=O)c2cccc(NS(=O)(=O)C(C)C)c2)cc1	0.42 (≈ 1.12 µM)
CC(C)S(=O)(=O)Nc1cccc(C(=O)NCc2ccccc2)c1	> 50
CCCOc1ccc(NC(=O)c2ccc(NS(=O)(=O)N(C)C)cc2)cc1	0.7 (≈ 1.85 µM)
CN(C)S(=O)(=O)Nc1cccc(NC(=O)c2ccccc2)c1	20 (≈ 62.6 µM)
CN(C)S(=O)(=O)Nc1cccc(/C(=N/O)c2ccc3c(c2)OCO3)c1	3.4 (≈ 9.36 µM)
CN(C)S(=O)(=O)Nc1cccc(/C(=N/O)c2ccc(CO)cc2)c1	0.4 (≈ 1.14 µM)
CC(C)S(=O)(=O)Nc1cccc(C(=O)Nc2ccccc2)c1	7 (≈ 22 µM)
CSc1ccc(/C(=N\O)c2cccc(NS(=O)(=O)N(C)C)c2)cc1	0.32 (≈ 0.876 µM)
CN(C)S(=O)(=O)Nc1ccc(C(=O)Nc2ccccc2)cc1	3 (≈ 9.39 µM)
COc1cccc(/C(=N\O)c2cccc(NS(=O)(=O)N(C)C)c2)c1	0.34 (≈ 0.973 µM)
CC(C)S(=O)(=O)Nc1ccc(C(=O)Nc2ccc(C(F)(F)F)cc2)cc1	0.25 (≈ 0.647 µM)
O=C(Nc1ccccc1)c1cccc(NS(=O)(=O)N2CCCC2)c1	6.4 (≈ 18.5 µM)
Cc1ccc(NS(=O)(=O)C(C)C)cc1C(=O)Nc1ccc(Cl)cc1	12 (≈ 32.7 µM)
CN(C)S(=O)(=O)Nc1ccc(C(=O)Nc2cccc(Cl)c2)cc1	1.6 (≈ 4.52 µM)
CN(C)S(=O)(=O)Nc1cccc(/C(=N/O)c2ccc(Cl)cc2)c1	0.46 (≈ 1.3 µM)
COc1ccc(/C(=N\O)c2cccc(NS(=O)(=O)C(C)C)c2)cc1	0.36 (≈ 1.03 µM)
CC(C)S(=O)(=O)Nc1cccc(C(=O)Nc2nccs2)c1	25 (≈ 76.8 µM)
CC(C)S(=O)(=O)Nc1cccc(C(=O)Nc2ccc(Cl)c(Cl)c2)c1	> 25
CN(C)S(=O)(=O)Nc1ccc(C(=O)Nc2ccc(C(C)(C)C)cc2)cc1	0.12 (≈ 0.32 µM)
CN(C)S(=O)(=O)Nc1cccc(C(=O)Nc2ccc(Br)cc2)c1	1.7 (≈ 4.27 µM)
COc1ccc(/C(=N\O)c2cccc(NS(=O)(=O)N(C)C)c2)c(OC)c1	1 (≈ 2.64 µM)
CN(C)S(=O)(=O)Nc1ccc(C(=O)Nc2cccc(Br)c2)cc1	5 (≈ 12.6 µM)
CC(C)S(=O)(=O)Nc1cccc(C(=O)Nc2cccc(CO)c2)c1	> 50

Structure (SMILES)	EC50 [µg/mL]
CN(C)S(=O)(=O)Nc1cccc(C(=O)Nc2ccccc2)c1	4 (≈ 12.5 µM)
CN(C)S(=O)(=O)Nc1ccc(C(=O)Nc2ccccc2Cl)cc1	6.2 (≈ 17.5 µM)
CN(C)S(=O)(=O)Nc1cccc(C(=O)Nc2ccc(C#N)cc2)c1	5 (≈ 14.5 µM)
CC(C)S(=O)(=O)Nc1cccc(C(=O)Nc2cccc(O)c2)c1	25 (≈ 74.8 µM)
CN(C)S(=O)(=O)Nc1cccc(C(=O)NC2CCCCC2)c1	28 (≈ 86 µM)
COC(=O)c1ccc(NC(=O)c2cccc(NS(=O)(=O)C(C)C)c2)cc1	4 (≈ 10.6 µM)
Cc1cccc(NC(=O)c2ccc(NS(=O)(=O)N(C)C)cc2)c1	2.3 (≈ 6.9 µM)
CC(C)S(=O)(=O)Nc1cccc(C(=O)NCc2ccco2)c1	> 50
COc1ccc(/C(=N\O)c2cccc(NS(=O)(=O)N3CCCC3)c2)cc1	1.1 (≈ 2.93 µM)
CC(=O)c1ccccc1NC(=O)c1cccc(NS(=O)(=O)C(C)C)c1	5 (≈ 13.9 µM)
CC(C)S(=O)(=O)Nc1cccc(C(=O)Nc2ccc(F)cc2)c1	4.2 (≈ 12.5 µM)
CC(C)S(=O)(=O)Nc1cccc(C(=O)NC(C)(C)C)c1	> 50
COc1ccc(/C(=N/O)c2cccc(NS(=O)(=O)N(C)C)c2)c(OC)c1	19.5 (≈ 51.4 µM)
CN(C)S(=O)(=O)Nc1ccccc1C(=O)Nc1ccccc1	25 (≈ 78.3 µM)
CCOc1ccc(/C(=N\O)c2cccc(NS(=O)(=O)N(C)C)c2)cc1	5.5 (≈ 15.1 µM)
CS(=O)(=O)Nc1cccc(C(=O)Nc2ccccc2)c1	> 50
Cc1ccc(/C(=N\O)c2cccc(NS(=O)(=O)N(C)C)c2)cc1	0.44 (≈ 1.32 µM)
COCc1ccc(/C(=N\O)c2cccc(NS(=O)(=O)N(C)C)c2)cc1	0.25 (≈ 0.688 µM)
COC(=O)c1cccc(NC(=O)c2ccc(NS(=O)(=O)N(C)C)cc2)c1	1.2 (≈ 3.18 µM)
COCc1ccc(/C(=N\O)c2cccc(NS(=O)(=O)C(C)C)c2)cc1	0.22 (≈ 0.607 µM)
CN(C)S(=O)(=O)Nc1cccc(C(=O)Nc2ccccn2)c1	44 (≈ 137 µM)
CN(C)S(=O)(=O)Nc1cccc(/C(=N/O)c2ccccc2)c1	0.79 (≈ 2.47 µM)
CC(C)S(=O)(=O)Nc1cccc(C(=O)Nc2ccccc2N)c1	> 50

Structure (SMILES)	EC50 [µg/mL]
CC(C)S(=O)(=O)Nc1cccc(C(=O)Nc2cccc([N+](=O)[O-])c2)c1	> 25
CCc1ccc(NC(=O)c2ccc(NS(=O)(=O)N(C)C)cc2)cc1	0.36 (≈ 1.04 µM)
CN(C)S(=O)(=O)Nc1ccc(Cl)c(C(=O)Nc2ccc(Cl)cc2)c1	> 50
CN(C)S(=O)(=O)Nc1ccc(C(=O)Nc2ccc(Cl)cc2)cc1	0.5 (≈ 1.41 µM)
COc1ccc(/C(=N\O)c2cccc(NS(=O)(=O)N(C)C)c2)cc1OC	0.55 (≈ 1.45 µM)
CC(C)S(=O)(=O)Nc1cccc(C(=O)NC(c2ccccc2)c2ccccc2)c1	> 50
CC(C)S(=O)(=O)Nc1cccc(C(=O)Nc2ccc(Cl)cc2)c1	1.2 (≈ 3.4 µM)
CC(C)S(=O)(=O)Nc1cccc(C(=O)Nc2ccc(Br)cc2)c1	0.7 (≈ 1.76 µM)
CN(C)S(=O)(=O)Nc1cccc(C(=O)Nc2ccc(C(F)(F)F)cc2)c1	0.46 (≈ 1.19 µM)
CCCCc1ccc(NC(=O)c2ccc(NS(=O)(=O)C(C)C)cc2)cc1	0.16 (≈ 0.427 µM)
CN(C)S(=O)(=O)Nc1cccc(C(=O)Nc2cccc(Cl)c2)c1	1.5 (≈ 4.24 µM)
O=C(Nc1ccccc1)c1cccc(NS(=O)(=O)N2CCCCC2)c1	11 (≈ 30.6 µM)
CC(C)Cc1ccc(NC(=O)c2ccc(NS(=O)(=O)N(C)C)cc2)cc1	0.16 (≈ 0.426 µM)
CN(C(=O)c1ccc(NS(=O)(=O)N(C)C)cc1)c1ccc(Cl)cc1	> 25
CN(C)S(=O)(=O)Nc1cccc(/C(=N/O)c2cccc(CO)c2)c1	0.5 (≈ 1.43 µM)
CC(C)S(=O)(=O)Nc1cccc(C(=O)Nc2ccccc2C(F)(F)F)c1	0.6 (≈ 1.55 µM)
CC(C)S(=O)(=O)Nc1cccc(C(=O)Nc2cccc(Cl)c2)c1	1.5 (≈ 4.25 µM)
O=C(Nc1ccccc1)c1cccc(NS(=O)(=O)c2ccccc2)c1	17 (≈ 48.2 µM)
CN(C)S(=O)(=O)Nc1cc(C(=O)Nc2ccccc2)ccc1Cl	10 (≈ 28.3 µM)
COc1ccc(/C(=N/O)c2cccc(NS(=O)(=O)N(C)C)c2)cc1	7.6 (≈ 21.8 µM)
COc1ccc(NC(=O)c2cccc(NS(=O)(=O)N(C)C)c2)cc1	4 (≈ 11.4 µM)
CC(C)S(=O)(=O)n1c(N)nc2ccc(/C(=N/O)c3ccccc3)cc21 [ENVIROXIME]	0.032 (≈ 0.0893 µM)
CC(C)S(=O)(=O)n1c(N)nc2ccc(/C(=N\O)c3ccccc3)cc21 [ZINVIROXIME]	0.14 (≈ 0.391 µM)

tested on: Enterovirus; assay: Antiviral activity against rhinovirus 1A using plaque-inhibition assay; assay type: functional; conditions: read-out: ED50 (the source's name); in short: as §1

Structure (SMILES)	EC50 [µg/mL]
CCc1ccc(NC(=O)c2ccc(NS(=O)(=O)N(C)C)cc2)cc1	0.2 (≈ 0.576 µM)
CN(C)S(=O)(=O)Nc1ccc(C(=O)Nc2ccc(Cl)cc2)cc1	0.32 (≈ 0.904 µM)
CC(C)Cc1ccc(NC(=O)c2ccc(NS(=O)(=O)N(C)C)cc2)cc1	0.13 (≈ 0.346 µM)

From ChEMBL document CHEMBL1123419, “Synthesis and antiviral activity of sulfonamidobenzophenone oximes and sulfonamidobenzamides” (1986)
